From ChEMBL document CHEMBL4017535 (J Med Chem, 2017)

Tests used:
[1] = target: T1, Bromodomain-containing protein 4 (Homo sapiens, UniProt O60885); assay: Binding affinity to human N-terminal His6-tagged BRD4 BD1-BD2 (K57 to K550 residues) after 1 hr using alexa-647 conjugated probe by TR-FRET assay
MX1 = assay: Antiproliferative activity against human MX1 cells after 72 hrs by Cell Titer Glo assay; format: functional, cell-based; conditions: MX1, 72 h
[2] = target: T1, Bromodomain-containing protein 4; assay: Inhibition of BRD4 in human H1299 cells assessed as decrease in HPV LCR-E2-EP400-mediated transcriptional repression after 24 hrs by Bright-Glo luciferase reporter gene assay; format: cell-based
Liver [3] = assay: Unbound intrinsic clearance in human liver microsomes at 10 uM preincubated for 5 mins followed by NADPH addition measured after 60 mins by HPLC-UV-MS analysis; format: ADME, microsome; conditions: 1 h
Liver [4] = assay: Unbound intrinsic clearance in mouse liver microsomes; format: ADME, microsome
In short: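 Liver microsome stability is expressed as unbound intrinsic clearance, Cl_int,u, in L/hr/kg. Dextromethorphan served as the in-house low-clearance reference control and verapamil as the high-clearance reference control.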

Liver [5] = assay: Unbound intrinsic clearance in rat liver microsomes at 10 uM preincubated for 5 mins followed by NADPH addition measured after 60 mins by HPLC-UV-MS analysis; format: ADME, microsome; conditions: 1 h
[6] = Permeability in MDCK cells; format: ADME, cell-based, Canis lupus familiaris; conditions: dog, read-out: permeability

## Cc1cc(-c2ccccc2Oc2ccccc2)c[nH]c1=O
[1]
  Ki: 1700 nM
MX1
  EC50: 2400 nM
[2]
  EC50: 2300 nM

## Cn1cc(-c2cc(NS(C)(=O)=O)ccc2Oc2ccccc2C(F)(F)F)c2cc[nH]c2c1=O
[1]
  Ki: 6.4 nM
MX1
  EC50: 83 nM
Liver [3]
  CL free: 533 mL/min/kg
Liver [4]
  CL free: 1350 mL/min/kg
Liver [5]
  CL free: 250 mL/min/kg
[6]
  Papp: 7.8 ×10⁻⁶ cm/s
[2]
  EC50: 76 nM

## CCS(=O)(=O)Nc1ccc(OCC(C)(C)C)c(-c2cn(C)c(=O)c3[nH]ccc23)c1
[1]
  Ki: 38 nM
MX1
  EC50: 77 nM
Liver [3]
  CL free: 283 mL/min/kg
Liver [4]
  CL free: 1030 mL/min/kg
Liver [5]
  CL free: 433 mL/min/kg
[6]
  Papp: 43 ×10⁻⁶ cm/s
[2]
  EC50: 79 nM

## CCNC(=O)c1ccc(Oc2ccccc2)c(-c2cn(C)c(=O)c3[nH]ccc23)c1
[1]
  Ki: 32 nM
MX1
  EC50: 130 nM
Liver [3]
  CL free: 68.3 mL/min/kg
Liver [4]
  CL free: 717 mL/min/kg
Liver [5]
  CL free: 4000 mL/min/kg
[6]
  Papp: 30 ×10⁻⁶ cm/s
[2]
  EC50: 70 nM

## Cn1cc(-c2cc(S(N)(=O)=O)ccc2Oc2ccccc2)c2cc[nH]c2c1=O
[1]
  Ki: 3.6 nM
MX1
  EC50: 56 nM
Liver [3]
  CL free: < 43.3 mL/min/kg
Liver [4]
  CL free: 517 mL/min/kg
Liver [5]
  CL free: 1320 mL/min/kg
[6]
  Papp: 22 ×10⁻⁶ cm/s
[2]
  EC50: 39 nM

## CCS(=O)(=O)Nc1ccc(Oc2c(F)cc(F)cc2F)c(-c2cn(C)c(=O)c3[nH]ccc23)c1
[1]
  Ki: 12 nM
MX1
  EC50: 7.9 nM
Liver [3]
  CL free: 102 mL/min/kg
Liver [4]
  CL free: 900 mL/min/kg
Liver [5]
  CL free: 233 mL/min/kg
[6]
  Papp: 21 ×10⁻⁶ cm/s
[2]
  EC50: 19 nM

## CN(C)S(=O)(=O)Nc1ccc(Oc2ccccc2)c(-c2cn(C)c(=O)c3[nH]ccc23)c1
[1]
  Ki: 2.9 nM
MX1
  EC50: 65 nM
Liver [3]
  CL free: 233 mL/min/kg
Liver [4]
  CL free: 2330 mL/min/kg
Liver [5]
  CL free: 4000 mL/min/kg
[6]
  Papp: 19 ×10⁻⁶ cm/s
[2]
  EC50: 43 nM

## Cn1cc(-c2cc(C(N)=O)ccc2Oc2ccccc2)c2cc[nH]c2c1=O
[1]
  Ki: 14 nM
MX1
  EC50: 120 nM
Liver [3]
  CL free: 48.3 mL/min/kg
Liver [4]
  CL free: 450 mL/min/kg
Liver [5]
  CL free: 550 mL/min/kg
[6]
  Papp: 14 ×10⁻⁶ cm/s
[2]
  EC50: 71 nM

## Cn1cc(-c2ccccc2Oc2ccccc2)ccc1=O
[1]
  Ki: 890 nM
MX1
  EC50: 4800 nM
[2]
  EC50: 4100 nM

## Cn1cc(-c2cc(NS(C)(=O)=O)ccc2Oc2cccnc2)c2cc[nH]c2c1=O
[1]
  Ki: 6.3 nM
MX1
  EC50: 34 nM
Liver [3]
  CL free: 86.7 mL/min/kg
Liver [4]
  CL free: 533 mL/min/kg
Liver [5]
  CL free: 350 mL/min/kg
[6]
  Papp: 3 ×10⁻⁶ cm/s
[2]
  EC50: 67 nM

## Cn1cc(-c2cc(S(C)(=O)=O)ccc2Oc2ccccc2)c2cc[nH]c2c1=O
[1]
  Ki: 5.8 nM
MX1
  EC50: 52 nM
Liver [3]
  CL free: 91.7 mL/min/kg
Liver [4]
  CL free: 383 mL/min/kg
Liver [5]
  CL free: 1080 mL/min/kg
[6]
  Papp: 24 ×10⁻⁶ cm/s
[2]
  EC50: 50 nM

## Cn1cc(-c2cc(NS(C)(=O)=O)ccc2OC2CCCCC2)c2cc[nH]c2c1=O
[1]
  Ki: 3.7 nM
MX1
  EC50: 14 nM
Liver [3]
  CL free: 450 mL/min/kg
Liver [4]
  CL free: 3670 mL/min/kg
Liver [5]
  CL free: 1600 mL/min/kg
[6]
  Papp: 23 ×10⁻⁶ cm/s
[2]
  EC50: 18 nM

## CC(=O)Nc1ccc(Oc2ccccc2)c(-c2cn(C)c(=O)c3[nH]ccc23)c1
[1]
  Ki: 9.8 nM
MX1
  EC50: 46 nM
Liver [3]
  CL free: 113 mL/min/kg
Liver [4]
  CL free: 3500 mL/min/kg
Liver [5]
  CL free: 767 mL/min/kg
[6]
  Papp: 28 ×10⁻⁶ cm/s
[2]
  EC50: 26 nM

## Cn1cc(-c2cc(NS(C)(=O)=O)ccc2OC2CCC(F)(F)CC2)c2cc[nH]c2c1=O
[1]
  Ki: 19 nM
MX1
  EC50: 19 nM
Liver [3]
  CL free: < 38.3 mL/min/kg
Liver [4]
  CL free: 717 mL/min/kg
Liver [5]
  CL free: 200 mL/min/kg
[6]
  Papp: 12 ×10⁻⁶ cm/s
[2]
  EC50: 20 nM

## CCS(=O)(=O)Nc1ccc(Oc2ccccc2)c(-c2cn(C)c(=O)c3[nH]ccc23)c1
[1]
  Ki: 1.5 nM
MX1
  EC50: 14 nM
Liver [3]
  CL free: < 45 mL/min/kg
Liver [4]
  CL free: 917 mL/min/kg
Liver [5]
  CL free: 3330 mL/min/kg
[6]
  Papp: 22 ×10⁻⁶ cm/s
[2]
  EC50: 8.1 nM

## COc1ccc2c(c1)[C@]13CCCC[C@@H]1[C@H](C2)N(C)CC3 [DEXTROMETHORPHAN]
Liver [3]
  CL free: 123 mL/min/kg

## CCS(=O)(=O)Nc1ccc(OC2CCN(C)CC2)c(-c2cn(C)c(=O)c3[nH]ccc23)c1
[1]
  Ki: 430 nM
MX1
  EC50: 210 nM
Liver [3]
  CL free: < 28.3 mL/min/kg
Liver [4]
  CL free: < 85 mL/min/kg
Liver [5]
  CL free: 80 mL/min/kg
[6]
  Papp: 0.55 ×10⁻⁶ cm/s
[2]
  EC50: 880 nM

## CCS(=O)(=O)Nc1ccc(Oc2ccc(C#N)cc2)c(-c2cn(C)c(=O)c3[nH]ccc23)c1
[1]
  Ki: 9.4 nM
MX1
  EC50: 17 nM
Liver [3]
  CL free: 41.7 mL/min/kg
Liver [4]
  CL free: < 108 mL/min/kg
Liver [5]
  CL free: 81.7 mL/min/kg
[6]
  Papp: 11 ×10⁻⁶ cm/s
[2]
  EC50: 48 nM

## CCS(=O)(=O)Nc1ccc(Oc2ccc(Cl)cc2)c(-c2cn(C)c(=O)c3[nH]ccc23)c1
[1]
  Ki: 3.4 nM
MX1
  EC50: 22 nM
Liver [3]
  CL free: < 96.7 mL/min/kg
Liver [4]
  CL free: 900 mL/min/kg
Liver [5]
  CL free: 200 mL/min/kg
[6]
  Papp: 21 ×10⁻⁶ cm/s
[2]
  EC50: 17 nM

## Cn1cc(-c2cc(NS(C)(=O)=O)ccc2OCc2ccccc2)c2cc[nH]c2c1=O
[1]
  Ki: 68 nM
MX1
  EC50: 110 nM
Liver [3]
  CL free: 122 mL/min/kg
Liver [4]
  CL free: 900 mL/min/kg
Liver [5]
  CL free: 567 mL/min/kg
[6]
  Papp: 24 ×10⁻⁶ cm/s
[2]
  EC50: 120 nM

## Cc1sc2c(c1C)C(c1ccc(Cl)cc1)=N[C@@H](CC(=O)OC(C)(C)C)c1nnc(C)n1-2
MX1
  EC50: 254 nM

## Cn1cc(-c2ccccc2Oc2ccccc2)cc(N)c1=O
[1]
  Ki: 3000 nM
MX1
  EC50: > 5000 nM
[2]
  EC50: 8500 nM

## Cn1cc(-c2cc(NS(=O)(=O)CC(F)(F)F)ccc2Oc2ccccc2)c2cc[nH]c2c1=O
[1]
  Ki: 4.4 nM
MX1
  EC50: 31 nM
Liver [3]
  CL free: 46.7 mL/min/kg
Liver [4]
  CL free: 650 mL/min/kg
Liver [5]
  CL free: 1270 mL/min/kg
[6]
  Papp: 16 ×10⁻⁶ cm/s
[2]
  EC50: 22 nM

## COCCc1ccc(OCC(O)CNC(C)C)cc1 (stereo not given) [METOPROLOL]
[6]
  Papp: 36 ×10⁻⁶ cm/s

## Cn1cc(-c2ccccc2Oc2ccccc2)c2cc[nH]c2c1=O
[1]
  Ki: 48 nM
MX1
  EC50: 550 nM
Liver [3]
  CL free: 1670 mL/min/kg
Liver [4]
  CL free: 93300 mL/min/kg
Liver [5]
  CL free: 40000 mL/min/kg
[6]
  Papp: 31 ×10⁻⁶ cm/s
[2]
  EC50: 480 nM

## CCS(=O)(=O)Nc1ccc(Oc2cncnc2)c(-c2cn(C)c(=O)c3[nH]ccc23)c1
[1]
  Ki: 32 nM
MX1
  EC50: 130 nM
Liver [3]
  CL free: < 33.3 mL/min/kg
Liver [4]
  CL free: 233 mL/min/kg
Liver [5]
  CL free: 48.3 mL/min/kg
[6]
  Papp: 1 ×10⁻⁶ cm/s
[2]
  EC50: 170 nM

## Cn1cc(-c2cc(NS(C)(=O)=O)cnc2Oc2ccccc2)c2cc[nH]c2c1=O
[1]
  Ki: 4.1 nM
MX1
  EC50: 46 nM
Liver [3]
  CL free: 63.3 mL/min/kg
Liver [4]
  CL free: < 93.3 mL/min/kg
Liver [5]
  CL free: 600 mL/min/kg
[6]
  Papp: 6 ×10⁻⁶ cm/s
[2]
  EC50: 88 nM

## Cn1cc(-c2cc(NS(C)(=O)=O)ccc2OC2CCOCC2)c2cc[nH]c2c1=O
[1]
  Ki: 68 nM
MX1
  EC50: 72 nM
Liver [3]
  CL free: < 30 mL/min/kg
Liver [4]
  CL free: < 90 mL/min/kg
Liver [5]
  CL free: 233 mL/min/kg
[6]
  Papp: 1.7 ×10⁻⁶ cm/s
[2]
  EC50: 90 nM

## CCS(=O)(=O)Nc1ccc(OC2CCC(N(C)C)CC2)c(-c2cn(C)c(=O)c3[nH]ccc23)c1 (stereo not given)
[1]
  Ki: 26 nM
MX1
  EC50: 86 nM
Liver [3]
  CL free: < 26.7 mL/min/kg
Liver [4]
  CL free: 125 mL/min/kg
Liver [5]
  CL free: < 45 mL/min/kg
[6]
  Papp: 2.7 ×10⁻⁶ cm/s
[2]
  EC50: 270 nM

## CCS(=O)(=O)Nc1ccc(Oc2ccc(C(F)(F)F)cc2)c(-c2cn(C)c(=O)c3[nH]ccc23)c1
[1]
  Ki: 9 nM
MX1
  EC50: 30 nM
Liver [3]
  CL free: 128 mL/min/kg
Liver [4]
  CL free: 2830 mL/min/kg
Liver [5]
  CL free: 583 mL/min/kg
[6]
  Papp: 11 ×10⁻⁶ cm/s
[2]
  EC50: 65 nM
